Experimental data reported in ChEMBL document CHEMBL5338772, “Stereochemical Control of Splice Modulation in FD-895 Analogues” (J Med Chem, 2023).
Active and inactive are the calls of the source. No cut-off for these calls is given here.

Key:
SF3A3 pre-mRNA [1] = test: Modulation of splicing in SF3A3 pre-mRNA in human HCT-116 cells assessed as intron 5 retention level at 9 uM incubated for 4 hrs by qRT-PCR analysis; assay type: functional, cell-based; conditions: filed as modulator
Summary of the method: (§1)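 HCT-116 cells in supplemented McCoy's 5a, compound added from DMSO stock to a final 0.5% DMSO, 4 h at a single standardized concentration per analogue. Total RNA isolated and DNase-treated (1 µg). qPCR used 2.5 µM each primer on 5 ng cDNA, 40 cycles. Intron retention was computed by the 2^-CT method relative to GAPDH and expressed versus untreated cells set to 1.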

HCT-116 [2] = test: Upregulation of PLK-1 mRNA expression in human HCT-116 cells at 100 to 500 nM incubated for 24 hrs by qRT-PCR analysis; assay type: functional, cell-based; conditions: dose 100-500 nM
Summary of the method: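 24 h treatment of HCT-116 cells at 100, 250 or 500 nM, 0.5% final DMSO in supplemented McCoy's 5a. RNA isolated, DNase-treated, then qRT-PCR with 2.5 µM each primer on 5 ng cDNA. Levels by the 2^-CT method relative to GAPDH, normalized to untreated cells at 1.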

SF3B2 pre-mRNA [3] = test: Modulation of splicing in SF3B2 pre-mRNA in human HCT-116 cells assessed as intron 10 retention level at 9 uM incubated for 4 hrs by qRT-PCR analysis; assay type: functional, cell-based; conditions: filed as modulator; summary of the method: as §1
HCT-116 [4] = test: Modulation of splicing in MCL-1L pre-mRNA in human HCT-116 cells assessed as intron 5 retention at 100 to 500 nM incubated for 24 hrs by qRT-PCR analysis; assay type: functional, cell-based; conditions: dose 100-500 nM
Summary of the method: (§2)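 HCT-116 cells in supplemented McCoy's 5a with 0.5% DMSO, treated 24 h at 100, 250 or 500 nM; untreated cells as control. Total RNA isolated, 1 µg DNase I-treated, reverse transcribed. qPCR on 5 ng cDNA with 2.5 µM each primer, 40 cycles of 95 °C 30 s, 55 °C 60 s, 72 °C 60 s. Splice-event primers for intron retention or exon skipping; SF2 primers measure total expression. 2^-CT method relative to GAPDH, untreated set at 1.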

SF3B1 pre-mRNA [5] = test: Modulation of splicing in SF3B1 pre-mRNA in human HCT-116 cells assessed as intron 13 retention level at 9 uM incubated for 4 hrs by qRT-PCR analysis; assay type: functional, cell-based; conditions: filed as modulator; summary of the method: as §1
SF3A1 pre-mRNA [6] = test: Modulation of splicing in SF3A1 pre-mRNA in human HCT-116 cells assessed as intron 6 retention at 100 to 500 nM incubated for 24 hrs by qRT-PCR analysis; assay type: functional, cell-based; conditions: dose 100-500 nM; summary of the method: as §2
[7] = Cytotoxicity against human HCT-116 cells assessed as cell growth inhibition incubated for 72 hrs by MTS assay; assay type: toxicity, cell-based
Summary of the method: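 HCT-116 cells (ATCC; split every other day, no more than five generations, mycoplasma-tested) plated at 5 × 10³ cells/well in supplemented McCoy's 5a and grown 24 h at 37 °C, 5% CO₂. Compound added from DMSO (0.5% DMSO final) for 72 h. Cells washed with PBS, MTS reagent added for 2 h at 37 °C, A490 read against A690. GI₅₀ fitted from dose curves of 3 biological replicates.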

DNAJB1 pre-mRNA [8] = test: Modulation of splicing in DNAJB1 pre-mRNA in human HCT-116 cells assessed as intron 2 retention level at 9 uM incubated for 4 hrs by qRT-PCR analysis; assay type: functional, cell-based; conditions: filed as modulator
AURKA pre-mRNA [9] = test: Modulation of splicing in AURKA pre-mRNA in human HCT-116 cells assessed as effect on exon 4 skipping at 9 uM incubated for 4 hrs by qRT-PCR analysis; assay type: functional, cell-based; conditions: filed as modulator
DNAJB1 pre-mRNA [10] = test: Modulation of splicing in DNAJB1 pre-mRNA in human HCT-116 cells assessed as intron 2 retention at 100 to 500 nM incubated for 24 hrs by qRT-PCR analysis; assay type: functional, cell-based; conditions: dose 100-500 nM; summary of the method: as §2
SF3B1 pre-mRNA [11] = test: Modulation of splicing in SF3B1 pre-mRNA in human HCT-116 cells assessed as intron 13 retention at 100 to 500 nM incubated for 24 hrs by qRT-PCR analysis; assay type: functional, cell-based; conditions: dose 100-500 nM
Summary of the method: (§3)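 HCT-116 cells in supplemented McCoy's 5a with 0.5% final DMSO were treated for 24 h at 100, 250 or 500 nM. Total RNA isolated and DNase-treated (1 µg). qPCR used 2.5 µM each primer on 5 ng cDNA, 40 cycles. Intron retention was computed by the 2^-CT method relative to GAPDH and expressed versus untreated cells set to 1.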

HCT-116 [12] = test: Cytotoxicity against human HCT-116 cells assessed as reduction in cell viability at 9 uM incubated for 4 hrs by MTS assay; assay type: toxicity, cell-based; conditions: hct-116, 4 h
HCT-116 [13] = test: Cytotoxicity against human HCT-116 cells assessed as reduction in cell viability at 500 nM incubated for 24 hrs by MTS assay; assay type: toxicity, cell-based; conditions: hct-116, 24 h, 0.5 µM
Summary of the method: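 HCT-116 cells plated at 5 × 10³ cells/well in supplemented McCoy's 5a and grown 24 h at 37 °C, 5% CO₂. Compound given at 500 nM, the top dose of the 24 h splicing series, in 0.5% DMSO for 24 h. Cells washed with PBS, MTS reagent added for 2 h at 37 °C, A490 read against A690.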

SF3A3 pre-mRNA [14] = test: Modulation of splicing in SF3A3 pre-mRNA in human HCT-116 cells assessed as intron 5 retention at 100 to 500 nM incubated for 24 hrs by qRT-PCR analysis; assay type: functional, cell-based; conditions: dose 100-500 nM; summary of the method: as §2
SF3A1 pre-mRNA [15] = test: Modulation of splicing in SF3A1 pre-mRNA in human HCT-116 cells assessed as intron 6 retention level at 9 uM incubated for 4 hrs by qRT-PCR analysis; assay type: functional, cell-based; conditions: filed as modulator
SF3B2 pre-mRNA [16] = test: Modulation of splicing in SF3B2 pre-mRNA in human HCT-116 cells assessed as intron 10 retention at 100 to 500 nM incubated for 24 hrs by qRT-PCR analysis; assay type: functional, cell-based; conditions: dose 100-500 nM; summary of the method: as §3
SF3A3 pre-mRNA [17] = test: Modulation of splicing in SF3A3 pre-mRNA in human HCT-116 cells assessed as intron 5 retention level at 5.6 uM incubated for 4 hrs by qRT-PCR analysis; assay type: functional, cell-based; conditions: filed as modulator
SF3B2 pre-mRNA [18] = test: Modulation of splicing in SF3B2 pre-mRNA in human HCT-116 cells assessed as intron 10 retention level at 5.6 uM incubated for 4 hrs by qRT-PCR analysis; assay type: functional, cell-based; conditions: filed as modulator; summary of the method: as §1
DNAJB1 pre-mRNA [19] = test: Modulation of splicing in DNAJB1 pre-mRNA in human HCT-116 cells assessed as intron 2 retention level at 5.6 uM incubated for 4 hrs by qRT-PCR analysis; assay type: functional, cell-based; conditions: filed as modulator
AURKA pre-mRNA [20] = test: Modulation of splicing in AURKA pre-mRNA in human HCT-116 cells assessed as effect on exon 4 skipping at 5.6 uM incubated for 4 hrs by qRT-PCR analysis; assay type: functional, cell-based; conditions: filed as modulator
HCT-116 [21] = test: Cytotoxicity against human HCT-116 cells assessed as reduction in cell viability at 5.6 uM incubated for 4 hrs by MTS assay; assay type: toxicity, cell-based; conditions: hct-116, 4 h
SF3B1 pre-mRNA [22] = test: Modulation of splicing in SF3B1 pre-mRNA in human HCT-116 cells assessed as intron 13 retention level at 5.6 uM incubated for 4 hrs by qRT-PCR analysis; assay type: functional, cell-based; conditions: filed as modulator; summary of the method: as §1
SF3A1 pre-mRNA [23] = test: Modulation of splicing in SF3A1 pre-mRNA in human HCT-116 cells assessed as intron 6 retention level at 5.6 uM incubated for 4 hrs by qRT-PCR analysis; assay type: functional, cell-based; conditions: filed as modulator

With `CC[C@H](OC)[C@@H](C)[C@@H]1O[C@H]1[C@@H](O)[C@H](C)/C=C/C=C(\C)[C@H]1OC(=O)C[C@H](O)CC[C@@](C)(O)[C@@H](OC(C)=O)/C=C/[C@@H]1C` the Activity (SF3A3 pre-mRNA [1]) was under 3, the Activity (HCT-116 [2]) was “Active” and the Activity (SF3B2 pre-mRNA [3]) was over 3. The Activity (HCT-116 [4]) was “inactive”, the Activity (SF3B1 pre-mRNA [5]) was under 3 and the Activity (SF3A1 pre-mRNA [6]) was “inactive”. For the same molecule, the GI50 at 72 h [7] was 470 nM, the Activity (DNAJB1 pre-mRNA [8]) was over 3 and the Activity (AURKA pre-mRNA [9]) was “Active”. The Activity (DNAJB1 pre-mRNA [10]) was “inactive”, the Activity (SF3B1 pre-mRNA [11]) was “inactive” and the Activity (HCT-116 [12]) was “Non-Toxic”. The Activity (HCT-116 [13]) was “Non-Toxic”, the Activity (SF3A3 pre-mRNA [14]) was “inactive” and the Activity (SF3A1 pre-mRNA [15]) was over 3. For the same molecule, the Activity (SF3B2 pre-mRNA [16]) was “inactive”.
Molecule `CC[C@@H](OC)[C@H](C)[C@H]1O[C@@H]1[C@@H](O)[C@H](C)/C=C/C=C(\C)[C@H]1OC(=O)C[C@H](O)CC[C@@](C)(O)[C@@H](OC(C)=O)/C=C/[C@@H]1C` has an Activity (SF3A3 pre-mRNA [17]) of under 3, an Activity (SF3B2 pre-mRNA [18]) of over 3 and an Activity (DNAJB1 pre-mRNA [19]) of over 3. The Activity (AURKA pre-mRNA [20]) was “Active”, the GI50 at 72 h [7] was 285 nM and the Activity (HCT-116 [21]) was “Non-Toxic”. The Activity (SF3B1 pre-mRNA [22]) was under 3, the Activity (SF3A1 pre-mRNA [23]) was over 3 and the Activity (HCT-116 [13]) was “Non-Toxic”.
